# Platelet DG rel = platelet dense granule release activity; human platelet-rich plasma, SFLLRN dense granule ATP release, luminescence; inhibition, %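 (compounds screened at 7.5 µM in platelet-rich plasma)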; 300,000 compounds, 0.22% hits;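 active means mean replicate score, as percent of positive control, at or above 50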
# VLA-4 inh = inhibition in a human VLA-4 binding assay | VLA-4 expressing cells, ligand binding flow cytometry | inhibition, % (about 7 µM as worked out from the volumes in the protocol) | 330,000 compounds, 0.2% hits | AID 2557; in the data active means inhibition above about 50%
# TAAR1 agonist = human TAAR1 agonism; CHO RD-HGA16 TAAR1, Fluo-8 calcium fluorescence; vehicle wells 0%, saturating PEA agonist 100%; Q96RJ0; 360,000 compounds, 0.99% hits; activation, % at 3 µM;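 active means activation above the mean activation of all test compounds in the run plus 3 SD, cut at about 38% in these data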
#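 Test system: RD-HGA16 (CHO) cells co-expressing Gα16 and hTAAR1 / Benchmarks: DMSO vehicle as 0%, PEA at EC100 as 100% / Repeats: no replicates (n 1) / Measure: % activation from peak over basal fluorescence ratio, DMSO-to-PEA scaled / Timing: 17-24 h plating, Fluo-8 75 min 37 °C, 30 min RT / Technique: kinetic Fluo-8 calcium fluorescence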
# TAAR1 antag = human TAAR1 antagonism; Q96RJ0; CHO RD-HGA16 TAAR1, Fluo-8 calcium fluorescence, antagonist; inhibition, % at 3 µM; 360,000 compounds, 1.5% hits; AID 624466;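 active means inhibition above a per-plate cutoff, the mean inhibition of test compounds on that plate plus 3 SD, cut at about 49% in these data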;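 further: 0% = DMSO plus EC80 beta-PEA response and 100% = DMSO alone without agonist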
#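 Test system: hTAAR1-expressing CHO RD-HGA16 cells, Gα16-coupled; Probe or stimulus: EC80 β-phenethylamine stimulus; Compound dosing: single nominal final test compound concentration of 3 µM; Timing: 140 s kinetic read after compound, 140 s after agonist; Signal: Fluo-8 calcium-sensitive fluorescence; Measure: % inhibition of agonist calcium response; Controls: DMSO and EC80 PEA controls.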
# Rce1 inh = blocks yeast Ras-converting enzyme | calls only | 290,000 compounds, 0.27% hits | Q03530 | yeast membranes, quenched prenylated peptide cleavage fluorescence;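 active means fall in fluorescence gain of 50% or more versus controls, with final raw signal at or below 3038400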;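 further: plate controls were neutral control wells for no effect and wells lacking membranes for full effect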
# Target sequence (Q03530 whole entry, looked up): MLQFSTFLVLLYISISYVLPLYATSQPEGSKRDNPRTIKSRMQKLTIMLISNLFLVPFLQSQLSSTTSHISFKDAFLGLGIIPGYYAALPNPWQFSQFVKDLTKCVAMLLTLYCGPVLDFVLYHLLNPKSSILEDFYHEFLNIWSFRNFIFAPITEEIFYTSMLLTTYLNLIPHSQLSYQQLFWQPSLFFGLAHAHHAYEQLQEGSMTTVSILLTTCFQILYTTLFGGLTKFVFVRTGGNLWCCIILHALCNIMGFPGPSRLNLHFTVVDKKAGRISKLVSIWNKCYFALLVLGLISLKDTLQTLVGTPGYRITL
# VLA-4 allo CP = confirmation of allosteric modulators of human VLA-4 integrin. U937 cells, HUTS-21 LIBS mAb binding, flow cytometry; LDV ligand present at threefold Kd. inhibition, % at 6.7 µM. AID 2813. shares compounds with VLA-4 inh. 1,300 compounds, 2% hits; in the data active means inhibition above about 40%;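 further: 0% = ligand without compound and 100% = no ligand background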
# * marks the source's active call; other numbers are inactive results; i = inactive; . = no result shown. This is a sample that favours compounds with a hit; in the whole collection about 2.6% have one here.
SMILES,Platelet DG rel,VLA-4 inh,TAAR1 agonist,TAAR1 antag,Rce1 inh,VLA-4 allo CP
COc1cccc(C(=O)OCC(=O)NCCC2=CCCCC2)c1,.,4,-3,-11,.,-1
Cc1cccc(N(CC(=O)Nc2c(C)n(C)n(-c3ccccc3)c2=O)S(C)(=O)=O)c1,0,0,2,-5,.,-4
O=C(/C=C/c1ccccc1[N+](=O)[O-])NCCCn1ccnc1,-10,62*,3,-5,i,-5
CC(C)C(NS(=O)(=O)c1ccc2c(c1)oc(=O)n2C)C(=O)N1CCN(c2ccccc2F)CC1 (centres undefined),.,53*,1,4,.,-13
COc1ccc2nc(NC(=O)c3ccccc3C(=O)O)sc2c1,3,6,0,-2,i,.
Cc1cc(=O)oc(C)c1C(=O)NCCc1ccccc1,2,3,8,-11,i,.
COCCCNC(=O)CCn1nc(-c2ccc(Cl)cc2)ccc1=O,-1,14,5,-5,i,.
CC(=O)Nc1ccc(N2C(=O)CC(N3CC(C)OC(C)C3)C2=O)cc1 (centres undefined),1,5,5,5,i,9
COc1cccc(-n2c(Cc3cc(=O)[nH]c(=O)[nH]3)nnc2SCC(=O)N2CCCCC2)c1,13,9,0,-32,i,-1
FC(F)(F)c1ccccc1-c1ccc2nncn2c1,.,.,-1,1,.,.
CCOc1cc(CNCCCN2CCOCC2)cc(Br)c1OCc1ccccc1Cl,0,56*,23,-9,i,26
CCCc1nc2ccccc2c(=O)n1/N=C/c1ccccc1O,0,91*,3,9,i,0
CC(C)C(NC(=O)c1ccccc1)c1nnc(SCC(=O)Nc2nccs2)n1C (centres undefined),2,58*,15,-4,i,3
COc1ccc2cc(CCNS(=O)(=O)c3ccc(NC(C)=O)cc3)c(=O)[nH]c2c1,-6,12,0,-23,i,.
NS(=O)(=O)c1ccc(CNC(=O)c2ccc3ccccc3n2)cc1,-19,2,-1,6,i,.
O=C(N/N=C\c1ccc(COc2ccc([N+](=O)[O-])cc2)o1)c1ccc(Cl)cc1,0,6,3,37,i,.
CC1CN(C(=O)COC(=O)c2cnc(Cl)c(Cl)c2)CC(C)O1 (centres undefined),.,-1,4,-15,.,.
CCC(=O)Nc1nnc(-c2ccc(Cl)s2)o1,0,45,6,-9,i,0
Cc1ccc([C@H]2C(C(=O)O)=C[C@@H](C(C)(C)C)N2S(=O)(=O)c2ccc(C)cc2)cc1,.,-12,1,1,.,.
CCOCCCNC(=O)C(Cc1ccccc1)NS(=O)(=O)c1ccc2c(c1)c(=O)n(C)c(=O)n2C (centres undefined),-17,33,5,28,i,.
O=C(CSc1nnc(-c2ccccc2Cl)o1)Oc1ccc(Br)cc1,-17,91*,-2,-35,i,9
Cc1ccccc1CN1[C@@H](C)[C@H](c2ccccc2)Oc2cccc(NCCc3ccccc3)c2S1(=O)=O,.,.,31,-2,.,.
C=CCN1c2ccccc2[C@]23C[C@@H](C(=O)OC)N(C(=O)c4ccc(Br)cc4)C2=NC(C(=O)OC)=C(C(=O)OC)[C@H]13,5,51*,1,-5,i,12
COc1ccc(-c2c(C(F)(F)F)oc3c(CN4CCN(C)CC4)c(O)ccc3c2=O)cc1,-1,92*,4,-10,i,2
Fc1ccc(NCc2ccccc2F)cc1Cl,2,50*,3,-3,i,1
SMILES,Platelet DG rel,VLA-4 inh,TAAR1 agonist,TAAR1 antag,Rce1 inh,VLA-4 allo CP
CN(CC(=O)Nc1ccc(N2CCOCC2)cc1)C(=O)CCNC(=O)c1ccc(Br)cc1,-3,50*,1,-7,i,-4
O=C(Cc1c(F)cccc1Cl)Nc1ccccc1C(=O)N1CCOCC1,43,-5,3,-20,i,.
O=C(c1ccc(Cl)c(NC2=NC3CS(=O)(=O)CC3S2)c1)N1CCN(c2ccc(F)cc2)CC1 (centres undefined),-3,15,1,-6,i,0
O=C1C=CC(=O)N1c1ccc2c(c1)Cc1cc(F)ccc1-2,.,.,14,48,.,.
CC(C)(C)NC(=O)Cn1c(=O)oc2ccc(Cl)cc21,12,55*,1,5,i,-1
CCCCN1C(=O)c2ccc(C(=O)NC3(C)CCS(=O)(=O)C3)cc2C1=O (centres undefined),.,0,-2,-4,.,.
COc1ccc(S(=O)(=O)N(CC(=O)NCCSc2ccccn2)c2ccccc2)cc1,1,-11,12,44,i,.
O=C(CCSc1nnc(-c2ccncc2)o1)Nc1cccc(Cl)c1,-12,0,14,-7,i,.
CCCCN1C(=O)C(=O)c2cc(Cl)ccc21,.,55*,0,32,.,51*
COc1ccccc1/C(C)=N/NC(=O)c1nnn(-c2nonc2N)c1C(C)C,2,7,2,-4,i,.
Nc1ccc2ccc(O)cc2c1,.,.,0,6,.,.
Cc1cc(/C=N/Nc2nc(N3CCOCC3)nc(N3CCOCC3)n2)c(C)n1-c1ccccc1,7,-7,16,45,i,.
CCN(C(=O)COC(=O)c1cccs1)c1c(N)n(Cc2ccccc2)c(=O)[nH]c1=O,4,2,1,-8,i,.
Cc1cc(=O)[nH]c(N2CCCNCC2)n1,1,7,.,.,i,.
CCCCOc1ncnc2c1[nH]c1ccc(C)cc12,-3,-10,-2,18,.,6
Cc1c(NC(=O)CCC2CCCCC2)c(=O)n(-c2ccccc2)n1C,-1,15,4,-10,i,7
COc1ccc(CCNC(=O)c2ccc3nc(N4CCCCC4)sc3c2)cc1OC,-6,-4,3,7,i,2
COCCNC(=O)/C(C#N)=C/c1c(F)cccc1Cl,3,5,1,12,i,5
CCOc1ccccc1NC(=O)Cn1c(=O)oc2cc(Cl)ccc21,-3,13,-1,1,i,2
O=C(N[C@@H]1CCC(=O)N(CC[C@H](Oc2ccccc2)c2ccccc2)CC1)OCc1ccccc1,-3,6,7,20,i,.
Cc1ccc(S(=O)(=O)n2nc(-c3ccco3)nc2N)cc1,-3,4,2,-12,.,.
Cn1nnc2cc(NC(=O)Nc3ccccc3F)ccc21,.,.,1,-7,.,.
COc1ccc(C(=O)Nc2nncs2)cc1S(=O)(=O)N1CCOCC1,12,59*,0,-13,i,-3
N=c1c2c(ncn1Cc1ccco1)Oc1cc(O)ccc1C2c1ccccc1 (centres undefined),16,-6,0,-14,i,.
C=C1CC2(OC1=O)c1ccccc1CCc1ccccc12,.,.,0,34,.,.
CCN(CC(=O)Nc1ccc(N2CCOCC2)cc1)CC(=O)NC(C)(C)C,1,45,1,-2,i,-10
O=C(CSc1nnc(Cc2cc(=O)[nH]c(=O)[nH]2)n1-c1ccc(F)cc1)N1CCCCC1,-12,18,2,-12,i,2
CCOC(=O)N1CCN(S(=O)(=O)c2cc(-c3nn4c(C)nnc4c4ccccc34)ccc2C)CC1,19,-3,6,-44,i,-2

# Screening results from PubChem.
